Paper PMC7611836 (Journal of natural products, 2020)
Read-outs that look alike come from different tables or passages of the source.

Legend:
C4-2 cells [1] = assay: Cell growth curves; format: cell-based, Human; settings: 1 μM
Outline: (§1)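 Cells were seeded at 1,000 per well in RPMI 1640 with 10% FBS, 25 mM HEPES and 1 mM pyruvate, then grown with 1 μM test compound. Read-out was confluence (% of well surface covered by adherent cells) over time, also taken after 150 h. Eight replicates per condition; mean ± S.E.M.; unpaired two-tailed t-test.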

C4-2B cells [2] = assay: Cell growth curves; format: cell-based, Human; settings: 1 μM
Outline: as §1

PNT2 cells [3] = assay: Cell growth curves; format: cell-based, Human; settings: 1 μM
C4-2 cells [4] = assay: Cell viability and cell count; format: cell-based, Human; settings: 1 μM, 48 hours
Outline: (§2)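 150,000 cells per well were grown overnight, then given 1 μM test compound (ethanolic stock diluted in medium) or ethanol control for 48 h. Cells were trypsinized, pelleted (400 x g, 5 min), resuspended in PBS, stained with acridine orange/DAPI, and read for viability and count. n = 4 treated, 10 control; mean ± S.E.M.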

C4-2B cells [5] = assay: Cell viability and cell count; format: cell-based, Human; settings: 1 μM, 48 hours
Outline: as §2

PNT2 cells [6] = assay: Cell viability and cell count; format: cell-based, Human; settings: 1 μM, 48 hours
Outline: as §2

[7] = cited from earlier work; for neurotoxicity / crossing of the blood-brain barrier: rats and mice; for detection in brain as metabolite of 1 and 2: rat model of Parkinson's disease
C4-2 cells [8] = assay: Oxygen consumption rate; format: cell-based, Human; settings: 1 μM
Outline: (§3)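 Mycoplasma-tested cells, 20,000 per poly-L-lysine-coated well, 16 h at 37 °C, 5% CO2. Moved to carbonate-free RPMI assay buffer (4.5 g L-1 glucose, pyruvate, pH 7.4) for 60 min CO2-free. […] Rotenone-insensitive rate subtracted; traces set to 100% pre-addition. n = 6 treated, 16 control; mean ± S.E.M.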

C4-2B cells [9] = assay: Oxygen consumption rate; format: cell-based, Human; settings: 1 μM
Outline: as §3

PNT2 cells [10] = assay: Oxygen consumption rate; format: cell-based, Human; settings: 1 μM
Outline: as §3

[11] = system: A-549 lung, HCT-8 intestinal, RPMI-7951 skin, TE671 brain, and KB cervical cancer cells; settings: range over all cell types; cited from earlier work
cancer cell = settings: Annexin V flow cytometry; cited from earlier work

C=C(C)[C@H]1Cc2c(ccc3c2O[C@@H]2COc4cc(OC)c(OC)cc4[C@@H]2C3=O)O1 [compound 1, rotenone]
proliferation (cell growth) (C4-2 cells [1]): did not proliferate | proliferation (cell growth) (C4-2B cells [2]): did not proliferate | proliferation (cell growth) (PNT2 cells [3]): retained their ability to proliferate, albeit at a substantially reduced rate | cell count (C4-2 cells [4]): affected cell counts | cell count (C4-2B cells [5]): affected cell counts | cell count (PNT2 cells [6]): affected cell counts | neurotoxicity ([7]; 3 mg kg^-1 day^-1): cause neuronal damage | crossing of the blood-brain barrier [7]: cross the blood-brain barrier

COc1cc2c(cc1OC)[C@@H]1C(=O)c3ccc4c(c3O[C@@H]1CO2)C[C@H](C(C)CO)O4 (mixture of isomers) [compound 5, (6aS,12aS,5′R,6′R)- and (6aS,12aS,5′R,6′S)-6′,7′-Dihydroamorphigenin]
oxygen consumption rate (C4-2 cells [8]): powerful effect | oxygen consumption rate (C4-2B cells [9]): powerful effect | oxygen consumption rate (PNT2 cells [10]): powerful effect | proliferation (cell growth) (C4-2 cells [1]): particularly affected | proliferation (cell growth) (C4-2B cells [2]): responded | cell count (C4-2B cells [5]): marginal effects

COc1cc2c(cc1OC)[C@@H]1C(=O)c3ccc4c(c3O[C@@H]1CO2)C=CC(C)(C)O4 [compound 2, deguelin]
neurotoxicity ([7]; 6 mg kg^-1 day^-1): cause neuronal damage | crossing of the blood-brain barrier [7]: cross the blood-brain barrier

COc1cc2c(cc1OC)[C@@H]1C(=O)c3ccc4c(c3O[C@@H]1CO2)C[C@H](C(C)(C)O)O4 [compound 4, (6aS,12aS,5′R)-Dalpanol]
ED50 (half-maximal effective concentration), cytotoxicity [11]: 0.48 to 4.83 µg/mL

C=C(C)[C@H]1Cc2c(ccc3c2O[C@@H]2COc4cc(OC)c(OC)cc4[C@]2(O)C3=O)O1 [compound 7, (6aR,12aR,5′R)-Rotenolone]
detection in brain as metabolite of 1 and 2 [7]: detected in the brains of treated animals | crossing of the blood-brain barrier [7]: cross the BBB

COc1cc2c(cc1OC)[C@]1(O)C(=O)c3ccc4c(c3O[C@@H]1CO2)C=CC(C)(C)O4 [compound 8, tephrosin]
detection in brain as metabolite of 1 and 2 [7]: detected in the brains of treated animals | crossing of the blood-brain barrier [7]: cross the BBB

Cc1nc(-c2nc(-c3ccc(OC(F)(F)F)cc3)no2)nn1Cc1cccc(N2CCC(S(C)(=O)=O)CC2)c1 [IACS-01079]
effect on cancer cell proliferation and viability (cancer cell): inhibit both cancer cell proliferation and viability
